Data set [1] relates to Pseudomonas fluorescens. Description: Antibacterial activity against Pseudomonas fluorescens after 24 hrs by MTT assay. The format is functional. An outline of the steps:
(§1)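 Broth microdilution in Mueller-Hinton medium. Compound stock 100 µg/mL in DMSO, serially diluted into medium. Inoculum about 10⁵ cfu/mL, incubated 37 °C for 24 h. After visual MIC reading, MTT (2 mg/mL in PBS pH 7.4) added, 4–5 h at room temperature. Dye extracted with isopropanol containing 5% 1 mol/L HCl for 12 h, OD read at 550 nm.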
(Tetrazolium dyes change colour on reduction, which living cells bring about.)

Data set [2] has as its system Escherichia coli. The experiment in a line: Antibacterial activity against Escherichia coli after 24 hrs by MTT assay. It counts as functional. The essentials: as §1
For data set [3], the system named is Bacillus subtilis. The experiment in a line: Antibacterial activity against Bacillus subtilis after 24 hrs by MTT assay. The format is functional. The essentials:
as §1

The subject of data set [4] is Staphylococcus aureus. The experiment in a line: Antibacterial activity against Staphylococcus aureus after 24 hrs by MTT assay. The format is functional. An outline of the steps: as §1
The nature of data set [5]: Toxicity in erythrocytes assessed as hemolytic activity. The format is cell-based. Particulars: erythrocyte.
Data set [6] addresses T1, 3-oxoacyl-[acyl-carrier-protein] synthase 3 (Escherichia coli, UniProt C3TDZ2).
T1 sequence (C3TDZ2 whole entry): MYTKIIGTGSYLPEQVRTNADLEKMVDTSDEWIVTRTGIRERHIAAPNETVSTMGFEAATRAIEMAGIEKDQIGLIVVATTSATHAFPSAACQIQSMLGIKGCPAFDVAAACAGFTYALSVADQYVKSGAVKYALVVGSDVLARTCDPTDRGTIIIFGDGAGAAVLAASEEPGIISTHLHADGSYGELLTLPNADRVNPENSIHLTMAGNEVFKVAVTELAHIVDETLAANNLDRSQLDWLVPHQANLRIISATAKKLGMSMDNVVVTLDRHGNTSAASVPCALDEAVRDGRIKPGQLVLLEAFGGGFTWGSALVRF
The experiment in a line: Inhibition of Escherichia coli FabH expressed in Escherichia coli DH10B cells assessed as incorporation of 3[H] after 25 mins by liquid scintillation. The essentials:
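Native E. coli FabH overexpressed from pET30 in DH10B cells and purified by Q-Sepharose, MonoQ and hydroxyapatite chromatography. Reaction mix contains 0.25 mM MgCl₂, acetyl-CoA, 0.5 mM NADH and 0.5 mM NADPH, run 25 min. Stopped with ice-cold 50% TCA, protein pelleted, washed with 10% TCA, dissolved in 0.5 M NaOH. Incorporated ³H counted by liquid scintillation. DMSO at most 2% final; IC50 determined.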

The values below come from ChEMBL document CHEMBL1806364, “Discovery of vinylogous carbamates as a novel class of β-ketoacyl-acyl carrier protein synthase III (FabH) inhibitors” (Bioorg Med Chem, 2011).

SMILES strings stand for the structures. Values after ≈ are worked out from the molar mass of the structure shown. Where only a bound is given, the exact number is not on record here.

The term MIC denotes the lowest concentration found to suppress growth. Regarding `CCOC(=O)/C(=C\Nc1ccc(F)cc1F)c1ccc(OCc2ccccc2)cc1`, the minimal inhibitory concentration (MIC) is 12.5 mg/L (≈ 30.5 µM) in data set [1], 6.25 mg/L (≈ 15.3 µM) in data set [2], over 50 mg/L in data set [3] and over 50 mg/L in data set [4].
Take `CCOC(=O)/C(=C/Nc1ccc([N+](=O)[O-])cc1)c1ccc(OCc2ccccc2)cc1`: the MIC in data set [1], in data set [2], in data set [3] and in data set [4] was over 50 mg/L in each case.
What is called IC50 is the concentration needed to halve the response being measured. On to `CCOC(=O)/C(=C/Nc1ccc(C(C)C)cc1)c1ccc(OCc2ccccc2)cc1`, for which the LC30 in data set [5] was over 10000 mg/L. Further, the minimal inhibitory concentration (MIC) in data set [1] came to 6.25 mg/L (≈ 15 µM); in data set [2], 6.25 mg/L (≈ 15 µM); in data set [3], 12.5 mg/L (≈ 30.1 µM); in data set [4] it was 25 mg/L (≈ 60.2 µM). Besides, the IC50 in data set [6] was found to be 8.5 µM.
On to `CCOC(=O)/C(=C\Nc1ccc(Cl)cc1)c1ccc(OCc2ccccc2)cc1`, for which the minimal inhibitory concentration (MIC) in data set [1] came out at 6.25 mg/L (≈ 15.3 µM); in data set [2] it was 12.5 mg/L (≈ 30.6 µM); in data set [3], 25 mg/L (≈ 61.3 µM); in data set [4], 25 mg/L (≈ 61.3 µM).
`CCOC(=O)/C(=C\Nc1ccc(Br)cc1)c1ccc(OCc2ccccc2)cc1`: the LC30 in data set [5] was over 10000 mg/L. The MIC amounted to 1.56 mg/L (≈ 3.45 µM) in data set [1], 1.56 mg/L (≈ 3.45 µM) in data set [2], 50 mg/L (≈ 111 µM) in data set [3] and 25 mg/L (≈ 55.3 µM) in data set [4]. The IC50 in data set [6] came to 3.3 µM.
With `CCOC(=O)/C(=C\Nc1ccccc1)c1ccc(OCc2ccccc2)cc1`, the MIC in data set [1] came to 25 mg/L (≈ 66.9 µM); in data set [2], 12.5 mg/L (≈ 33.5 µM); in data set [3], 25 mg/L (≈ 66.9 µM); in data set [4], 50 mg/L (≈ 134 µM).
`CCOC(=O)/C(=C/Nc1ccccc1Cl)c1ccc(OCc2ccccc2)cc1`: the minimum inhibitory concentration (MIC) is over 50 mg/L in data set [1], 25 mg/L (≈ 61.3 µM) in data set [2], 25 mg/L (≈ 61.3 µM) in data set [3] and 12.5 mg/L (≈ 30.6 µM) in data set [4].
As for `CCOC(=O)/C(=C/Nc1ccc(Cl)cc1)c1ccc(OCc2ccccc2)cc1`, the MIC in data set [1] was 25 mg/L (≈ 61.3 µM); in data set [2] it was 25 mg/L (≈ 61.3 µM); in data set [3] it was 25 mg/L (≈ 61.3 µM); in data set [4], over 50 mg/L.
In the case of `CCOC(=O)/C(=C\Nc1ccc(F)cc1)c1ccc(OCc2ccccc2)cc1`, the LC30 in data set [5] was over 10000 mg/L. Also, the minimum inhibitory concentration (MIC) is 3.12 mg/L (≈ 7.98 µM) in data set [1], 3.12 mg/L (≈ 7.98 µM) in data set [2], 25 mg/L (≈ 63.9 µM) in data set [3] and over 50 mg/L in data set [4]. Further, the IC50 in data set [6] was 8.2 µM.
On to `CCOC(=O)/C(=C/Nc1ccc(C)cc1)c1ccc(OCc2ccccc2)cc1`, for which the MIC in data set [1], in data set [2], in data set [3] and in data set [4] was over 50 mg/L in each case.
For `CCOC(=O)/C(=C\Nc1ccc([N+](=O)[O-])cc1)c1ccc(OCc2ccccc2)cc1`, the MIC was 6.25 mg/L (≈ 14.9 µM) in data set [1], 3.12 mg/L (≈ 7.47 µM) in data set [2], over 50 mg/L in data set [3] and over 50 mg/L in data set [4].
As for `CCOC(=O)/C(=C\Nc1ccc(Cl)cc1Cl)c1ccc(OCc2ccccc2)cc1`, the MIC in data set [1], in data set [2], in data set [3] and in data set [4] was 25 mg/L (≈ 56.5 µM) in each case.
On to `CCOC(=O)/C(=C\Nc1ccccc1F)c1ccc(OCc2ccccc2)cc1`, for which the minimum inhibitory concentration (MIC) is 25 mg/L (≈ 63.9 µM) in data set [1], 12.5 mg/L (≈ 31.9 µM) in data set [2], over 50 mg/L in data set [3] and 25 mg/L (≈ 63.9 µM) in data set [4].
As for `CCOC(=O)/C(=C/Nc1ccc(Cl)cc1Cl)c1ccc(OCc2ccccc2)cc1`, the minimal inhibitory concentration (MIC) in data set [1] is 25 mg/L (≈ 56.5 µM); in data set [2] it was 25 mg/L (≈ 56.5 µM); in data set [3], over 50 mg/L; in data set [4] it was over 50 mg/L.
Regarding `CCOC(=O)/C(=C/Nc1ccc(Br)cc1)c1ccc(OCc2ccccc2)cc1`, the LC30 in data set [5] is over 10000 mg/L. Besides, the MIC in data set [1], in data set [2], in data set [3] and in data set [4] was over 50 mg/L each time. In data set [6], the 50% inhibitory concentration (IC50) stood at 43 µM.
For the compound `CCOC(=O)/C(=C/Nc1ccc(F)cc1)c1ccc(OCc2ccccc2)cc1`, the MIC is 12.5 mg/L (≈ 31.9 µM) in data set [1], 6.25 mg/L (≈ 16 µM) in data set [2], 25 mg/L (≈ 63.9 µM) in data set [3] and 12.5 mg/L (≈ 31.9 µM) in data set [4].
Regarding `CCOC(=O)/C(=C/Nc1ccccc1F)c1ccc(OCc2ccccc2)cc1`, the minimal inhibitory concentration (MIC) was over 50 mg/L in data set [1], 25 mg/L (≈ 63.9 µM) in data set [2], over 50 mg/L in data set [3] and over 50 mg/L in data set [4].
With `CCOC(=O)/C(=C\Nc1ccccc1Cl)c1ccc(OCc2ccccc2)cc1`, the LC30 in data set [5] was over 10000 mg/L. Further, the minimal inhibitory concentration (MIC) in data set [1] was 25 mg/L (≈ 61.3 µM); in data set [2], 12.5 mg/L (≈ 30.6 µM); in data set [3] it was over 50 mg/L; in data set [4], over 50 mg/L. The concentration for half-maximal inhibition (IC50) in data set [6] was determined as 28 µM.
With `CCOC(=O)/C(=C\Nc1ccc(C(C)C)cc1)c1ccc(OCc2ccccc2)cc1`, the MIC in data set [1] came to 3.12 mg/L (≈ 7.52 µM); in data set [2], 3.12 mg/L (≈ 7.52 µM); in data set [3], 25 mg/L (≈ 60.2 µM); in data set [4], 12.5 mg/L (≈ 30.1 µM).
Regarding `CCOC(=O)/C(=C\Nc1ccc(Br)cc1Br)c1ccc(OCc2ccccc2)cc1`, the LC30 in data set [5] was over 10000 mg/L. The minimal inhibitory concentration (MIC) in data set [1] was determined as 12.5 mg/L (≈ 23.5 µM); in data set [2], 12.5 mg/L (≈ 23.5 µM); in data set [3] it was 25 mg/L (≈ 47.1 µM); in data set [4], 25 mg/L (≈ 47.1 µM). For the same compound, in data set [6], the IC50 came out at 24 µM.
`CCOC(=O)/C(=C/Nc1ccccc1)c1ccc(OCc2ccccc2)cc1`: the minimal inhibitory concentration (MIC) in data set [1] worked out at 6.25 mg/L (≈ 16.7 µM); in data set [2], 6.25 mg/L (≈ 16.7 µM); in data set [3] it was 25 mg/L (≈ 66.9 µM); in data set [4], 25 mg/L (≈ 66.9 µM).
Consider `CCOC(=O)/C(=C/Nc1ccc(Br)cc1Br)c1ccc(OCc2ccccc2)cc1`, for which the minimal inhibitory concentration (MIC) in data set [1] was determined as 12.5 mg/L (≈ 23.5 µM); in data set [2], 3.13 mg/L (≈ 5.89 µM); in data set [3], 12.5 mg/L (≈ 23.5 µM); in data set [4], 12.5 mg/L (≈ 23.5 µM).
`CCOC(=O)/C(=C\Nc1ccc(C)cc1)c1ccc(OCc2ccccc2)cc1`: in data set [5], the LC30 is over 10000 mg/L. The MIC in data set [1] was 1.56 mg/L (≈ 4.03 µM); in data set [2], 0.78 mg/L (≈ 2.01 µM); in data set [3], 25 mg/L (≈ 64.5 µM); in data set [4] it was 25 mg/L (≈ 64.5 µM). The IC50 in data set [6] was 2.6 µM.
`CCOC(=O)/C(=C/Nc1ccc(F)cc1F)c1ccc(OCc2ccccc2)cc1`: the MIC in data set [1] stood at 25 mg/L (≈ 61.1 µM); in data set [2] it was 25 mg/L (≈ 61.1 µM); in data set [3], 12.5 mg/L (≈ 30.5 µM); in data set [4], 12.5 mg/L (≈ 30.5 µM).
`NC[C@H]1O[C@H](O[C@H]2[C@H](O)[C@@H](O[C@H]3O[C@H](CO)[C@@H](O)[C@H](N)[C@H]3O)[C@H](N)C[C@@H]2N)[C@H](N)[C@@H](O)[C@@H]1O` [BEKANAMYCIN]: the minimal inhibitory concentration (MIC) in data set [1] amounted to 3.12 mg/L (≈ 6.46 µM); in data set [2], 3.12 mg/L (≈ 6.46 µM); in data set [3], 0.39 mg/L (≈ 0.807 µM); in data set [4], 1.56 mg/L (≈ 3.23 µM).
